Assay results from ChEMBL document CHEMBL1938272 (Bioorg Med Chem, 2012).
pIC50: −log10 of the molar value.

Assays:
[1] = molecular target: NAD(P)H dehydrogenase [quinone] 1 (Mus musculus) (UniProt Q64669); test: Induction of QR1 activity in mouse Hepa-1c1c7 cells using MTT as substrate by spectrophotometry; format: cell-based
Method in brief: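 Mouse hepatoma Hepa 1c1c7 cells were incubated with compound, then permeabilised with digitonin. QR1 activity was read as MTT reduction to formazan at 595 nm, with crystal violet total protein run in parallel. Induction ratio is activity versus control; CD is the concentration doubling activity, derived only when the ratio is above 2.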

[2] = molecular target: NAD(P)H dehydrogenase [quinone] 1 (Mus musculus) (UniProt Q64669); test: Induction of QR1-mediated cytoprotective activity in mouse Hepa-1c1c7 cells at 50 uM assessed as cell survival; format: cell-based
[3] = molecular target: NAD(P)H dehydrogenase [quinone] 1 (Mus musculus) (UniProt Q64669); test: Induction of QR1-mediated cytoprotective activity in mouse TAOc1 mutant Hepa cells at 50 uM assessed as cell survival; format: cell-based
[4] = molecular target: NAD(P)H dehydrogenase [quinone] 1 (Mus musculus) (UniProt Q64669); test: Induction of QR1-mediated cytoprotective activity in mouse BPrc1 cells at 50 uM assessed as cell survival; format: cell-based
[5] = Inhibition of TNFalpha-activated NF-kappaB expressed in HEK293 cells by luciferase reporter gene assay; format: cell-based
[6] = test system: Radical scavenging activity; test: Antioxidant activity assessed as DPPH free radical scavenging activity at 400 uM after 30 mins by spectrophotometry; format: functional
MCF7 = test: Antiproliferative activity against human MCF7 cells after 72 hrs by SRB assay; format: functional, cell-based; conditions: MCF7, 72 h
Method in brief: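 MCF-7 breast cancer cells exposed to serially diluted compounds (DMSO) for 72 h at 37 °C in CO2 incubator; fixed with 10% trichloroacetic acid, stained with 0.4% SRB, OD read at 515 nm. Zero-day control of 1 × 10^4 cells per well processed after 30 min. Survival = (OD test − OD zero-day)/(OD control − OD zero-day) × 100; IC50 from survival.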

Aromatase [7] = molecular target: T1, Aromatase (Homo sapiens, UniProt P11511); conditions: 2 h, read-out: Imax
T1 sequence (P11511 whole entry): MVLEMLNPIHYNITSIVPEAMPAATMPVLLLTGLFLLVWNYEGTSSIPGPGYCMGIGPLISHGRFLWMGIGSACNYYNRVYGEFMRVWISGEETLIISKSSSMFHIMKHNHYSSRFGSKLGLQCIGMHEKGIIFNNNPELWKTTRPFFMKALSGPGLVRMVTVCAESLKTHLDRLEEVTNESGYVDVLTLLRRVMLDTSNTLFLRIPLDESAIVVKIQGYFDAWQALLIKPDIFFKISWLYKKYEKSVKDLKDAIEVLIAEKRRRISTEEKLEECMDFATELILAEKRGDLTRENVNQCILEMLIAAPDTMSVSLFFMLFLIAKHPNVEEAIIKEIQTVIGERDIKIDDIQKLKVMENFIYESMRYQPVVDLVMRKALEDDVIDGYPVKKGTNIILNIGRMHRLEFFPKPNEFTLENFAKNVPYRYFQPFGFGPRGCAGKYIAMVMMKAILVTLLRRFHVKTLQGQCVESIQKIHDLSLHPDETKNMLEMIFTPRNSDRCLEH

Aromatase [8] = molecular target: T1, Aromatase
RAW264.7 [9] = test: Antiinflammatory activity in mouse RAW264.7 cells assessed as inhibition of LPS-induced NO production at 40 uM preincubated for 30 mins before LPS challenge by Griess method
[10] = molecular target: NAD(P)H dehydrogenase [quinone] 1 (Mus musculus) (UniProt Q64669); test: Induction of QR1 activity in mouse TAOc1 mutant Hepa cells using MTT as substrate by spectrophotometry; format: cell-based
[11] = molecular target: NAD(P)H dehydrogenase [quinone] 1 (Mus musculus) (UniProt Q64669); test: Induction of QR1 activity in mouse BPrc1 cells using MTT as substrate by spectrophotometry; format: cell-based
HEK293 = test: Inhibition of TNFalpha-activated NF-kappaB expressed in HEK293 cells at 50 uM by luciferase reporter gene assay; format: cell-based
RAW264.7 [12] = test: Antiinflammatory activity in mouse RAW264.7 cells assessed as inhibition of LPS-induced NO production preincubated for 30 mins before LPS challenge measured after 24 hrs by Griess method; format: functional, cell-based

Sequence of NAD(P)H dehydrogenase [quinone] 1 (Mus musculus) (Q64669 whole entry): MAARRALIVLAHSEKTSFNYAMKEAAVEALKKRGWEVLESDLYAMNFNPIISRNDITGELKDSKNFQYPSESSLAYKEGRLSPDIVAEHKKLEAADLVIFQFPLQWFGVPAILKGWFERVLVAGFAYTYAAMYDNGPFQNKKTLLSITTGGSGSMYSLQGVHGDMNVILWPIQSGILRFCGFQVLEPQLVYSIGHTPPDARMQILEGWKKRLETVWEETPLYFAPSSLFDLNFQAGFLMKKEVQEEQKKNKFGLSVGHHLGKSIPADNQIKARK

SMILES | CD [1] | Survival [2] | Survival [3] | Survival [4] | pIC50 [5] | inhibition [6] | pIC50 (MCF7) | inhibition at 50 µM (Aromatase [7]) | pIC50 (Aromatase [8]) | inhibition at 40 µM (RAW264.7 [9]) | CD [10] | CD [11] | inhibition (HEK293) | pIC50 (RAW264.7 [12])
Cc1cccc(-c2nsc(-c3cccc(C)c3)n2)c1 | 4 µM | 33.7% | 94.9% | 100% | 6.10 | 1.9% | 4.66 | 32.9% | < 4.30 | 0.9% | – | – | – | –
Cc1c(Cl)cccc1-c1nsc(-c2cccc(Cl)c2C)n1 | 4 µM | 96% | 68% | 100% | – | 2.3% | 4.52 | 19.8% | < 4.30 | 24.5% | 48.7 µM | 38.2 µM | 20.3% | –
COc1cccc(-c2nsc(-c3cccc(OC)c3)n2)c1 | 4.03 µM | 63.7% | 76.3% | 97.1% | 6.40 | -2.1% | 4.62 | 26.6% | < 4.30 | 17.6% | – | – | 93.9% | –
Ic1cccc(-c2nsc(-c3cccc(I)c3)n2)c1 | 3.1 µM | 103% | 73.6% | 77.3% | – | 14.3% | 4.43 | 30.6% | < 4.30 | 15.6% | – | – | 0% | –
Nc1ccc(-c2nsc(-c3ccc(N)cc3)n2)cc1 | – | 66.1% | – | – | 5.12 | – | 4.51 | 70.4% | 4.58 | – | – | – | – | 4.63
Oc1ccc(-c2nsc(-c3ccc(O)cc3)n2)cc1 | – | 36.5% | – | – | 4.71 | 3.4% | 5.33 | 50.4% | < 4.30 | 93.7% | – | – | – | 4.87
Cc1cc(Cl)ccc1-c1nsc(-c2ccc(Cl)cc2C)n1 | 0.44 µM | 77.3% | 71% | 94.7% | – | 3.7% | 4.40 | 35.3% | < 4.30 | 10.1% | 3.8 µM | 2.8 µM | 0% | –
Clc1ccccc1-c1nsc(-c2ccccc2Cl)n1 | – | 75.2% | 100% | 83.8% | – | 2.8% | 4.45 | 49.7% | < 4.30 | -5.9% | 44.3 µM | 34.6 µM | – | –
Cc1ccc(Cl)cc1-c1nsc(-c2cc(Cl)ccc2C)n1 | 0.47 µM | 37.9% | 80.2% | 91.5% | – | 1.3% | 4.54 | 22% | < 4.30 | 25.9% | 2 µM | 4.4 µM | 29.7% | –
Oc1cccc(-c2nsc(-c3cccc(O)c3)n2)c1 | – | 4% | 63.7% | 94.3% | 4.42 | – | – | 24.4% | < 4.30 | 47.4% | – | – | – | –
Clc1ccc(Cl)c(-c2nsc(-c3cc(Cl)ccc3Cl)n2)c1 | – | 88.1% | 82.8% | 94.7% | – | 1% | 4.75 | 16.6% | < 4.30 | 17.9% | 41 µM | 44.5 µM | – | –
CC(C)(C)c1ccc(-c2nsc(-c3ccc(C(C)(C)C)cc3)n2)cc1 | 27.7 µM | 47.5% | 74.1% | 85.1% | – | 2.9% | – | 43.5% | < 4.30 | 0.5% | – | – | 0% | –
Clc1cccc(-c2nsc(-c3cccc(Cl)c3Cl)n2)c1Cl | 2 µM | 47% | 74.5% | 56.3% | – | 11.1% | 4.99 | 45.9% | < 4.30 | 21.4% | – | – | 0% | –
Ic1ccccc1-c1nsc(-c2ccccc2I)n1 | – | 48.8% | 69.8% | 95.1% | – | 3.4% | – | 39.4% | < 4.30 | 30% | 6.3 µM | 8.1 µM | – | 4.52
Clc1ccc(-c2nsc(-c3ccc(Cl)cc3)n2)cc1 | 4 µM | 78.3% | 77.8% | 79.3% | – | 2.7% | – | 9.7% | < 4.30 | 5.1% | – | – | 0% | –
Oc1ccc(/C=C\c2cc(O)cc(O)c2)cc1 | – | 89.3% | 100% | 77.8% | – | – | – | – | – | – | – | 49.7 µM | – | –
c1ccc(-c2nsc(-c3ccccc3)n2)cc1 | – | 50.3% | 85.9% | 77.8% | 4.32 | – | 4.61 | 60.2% | < 4.30 | 55.7% | 18.6 µM | 49.7 µM | – | –
Brc1cccc(-c2nsc(-c3cccc(Br)c3)n2)c1 | 0.059 µM | 79.3% | 77.7% | 92.3% | – | 1% | 4.51 | 48.4% | < 4.30 | 22.8% | 2.5 µM | 6.5 µM | 0% | –
